# Test results published in ChEMBL document CHEMBL2151003, “Synthesis and antitumor activity of ring A modified glycyrrhetinic acid derivatives” (Eur J Med Chem, 2011).
# Calls of active or inactive are those of the source. No cut-off for these calls is given here.
# Key:
# A549 [1] = experiment: Cytotoxicity against human A549 cells after 96 hrs by SRB assay; type: functional, cell-based
# Outline: (§1)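 Monolayer cultures in RPMI 1640 with 10% heat-inactivated FBS and penicillin/streptomycin, 37 °C, 5% CO2. Exponentially growing cells were seeded, then treated 24 h later with serial dilutions (0–30 µM; DMSO or DMF ≤0.5% final) for 96 h. Cells were fixed with 10% TCA at 4 °C, stained with 0.4% SRB and solubilized in 10 mM Tris base; A570 was read. IC50 came from semi-log dose–response curves, ≥3 independent experiments.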
# A2780 = experiment: Cytotoxicity against human A2780 cells after 96 hrs by SRB assay; type: functional, cell-based; outline: as §1
# DLD-1 = experiment: Cytotoxicity against human DLD1 cells after 96 hrs by SRB assay; type: functional, cell-based; outline: as §1
# 8505C = experiment: Cytotoxicity against human 8505C cells after 96 hrs by SRB assay; type: functional, cell-based; outline: as §1
# [2] = Cytotoxicity against human 518A2 cells after 96 hrs by SRB assay; type: functional, cell-based; outline: as §1
# A549 [3] = experiment: Induction of apoptosis in human A549 cells assessed as apoptotic effect at 20 uM after 24 to 48 hrs by trypan blue cell counting analysis; type: functional
# Outline: (§2)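 A549 cells (approx. 500,000 per flask) were grown 24 h, then given compound-containing medium for about 24–48 h. Collected cells were pelleted, washed in PBS and mixed 1:1 with 0.4% trypan blue in PBS, pH 7.2. An automated counter distinguished cells with intact and with damaged membranes. Results are % apoptosis ± standard error, 6 experiments each.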
# SW-1736 = experiment: Cytotoxicity against human SW1736 cells after 96 hrs by SRB assay; type: functional, cell-based; outline: as §1
# MCF7 = experiment: Cytotoxicity against human MCF7 cells after 96 hrs by SRB assay; type: functional, cell-based; outline: as §1
# A549 [4] = experiment: Induction of apoptosis in human A549 cells assessed as appearance of green fluorescent cells at 20 uM after 24 to 48 hrs by acridine orange/ethidium bromide staining based fluorescence microscopy; type: functional, cell-based
# Outline: (§3)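 Approx. 500,000 A549 cells per flask were grown 24 h, then exposed to compound-containing medium for 24–48 h. Cells from the supernatant were pelleted, washed and resuspended in PBS, mixed with AO/EB and examined by fluorescence microscopy. Green fluorescence was scored as apoptotic and red nuclei as necrotic; the read-out is qualitative.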
# [5] = Cytotoxicity against human A253 cells after 96 hrs by SRB assay; type: functional, cell-based; outline: as §1
# [6] = Cytotoxicity against human Lipo cells after 96 hrs by SRB assay; type: functional, cell-based; outline: as §1
# A549 [7] = experiment: Induction of apoptosis in human A549 cells assessed as apoptotic effect at 90 uM after 24 to 48 hrs by trypan blue cell counting analysis; type: functional; outline: as §2
# A-431 = experiment: Cytotoxicity against human A431 cells after 96 hrs by SRB assay; type: functional, cell-based; outline: as §1
# HCT-8 = experiment: Cytotoxicity against human HCT8 cells after 96 hrs by SRB assay; type: functional, cell-based
# Outline: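 Monolayers in RPMI 1640 with 10% heat-inactivated FBS and penicillin/streptomycin, 37 °C, 5% CO2. Seeded day 0 and exposed 24 h later to serial dilutions (0–30 µM; DMSO or DMF ≤0.5% final) for 96 h. Cells were then fixed with 10% TCA at 4 °C, stained with 0.4% SRB, washed with 1% acetic acid and dissolved in 10 mM Tris, and A570 was read. IC50 from semi-log dose–response curves, ≥3 independent experiments.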
# HT-29 = experiment: Cytotoxicity against human HT-29 cells after 96 hrs by SRB assay; type: functional, cell-based; outline: as §1
# HCT-116 = experiment: Cytotoxicity against human HCT116 cells after 96 hrs by SRB assay; type: functional, cell-based; outline: as §1
# A549 [8] = experiment: Induction of apoptosis in human A549 cells assessed as apoptotic effect at 8 uM after 24 to 48 hrs by trypan blue cell counting analysis; type: functional; outline: as §2
# A549 [9] = experiment: Induction of apoptosis in human A549 cells assessed as appearance of green fluorescent cells at 8 uM after 24 to 48 hrs by acridine orange/ethidium bromide staining based fluorescence microscopy; type: functional, cell-based; outline: as §3
# A549 [10] = experiment: Induction of apoptosis in human A549 cells assessed as appearance of green fluorescent cells at 4 uM after 24 to 48 hrs by acridine orange/ethidium bromide staining based fluorescence microscopy; type: functional, cell-based; outline: as §3
# A549 [11] = experiment: Induction of apoptosis in human A549 cells assessed as apoptotic effect at 4 uM after 24 to 48 hrs by trypan blue cell counting analysis; type: functional; outline: as §2
SMILES,IC50 (A549 [1]) [µmol],IC50 (A2780) [µmol],IC50 (DLD-1) [µmol],IC50 (8505C) [µmol],IC50 [2] [µmol],Activity (A549 [3]) [%],IC50 (SW-1736) [µmol],IC50 (MCF7) [µmol],Activity (A549 [4]),IC50 [5] [µmol],IC50 [6] [µmol],Activity (A549 [7]) [%],IC50 (A-431) [µmol],IC50 (HCT-8) [µmol],IC50 (HT-29) [µmol],IC50 (HCT-116) [µmol],Activity (A549 [8]) [%],Activity (A549 [9]),Activity (A549 [10]),Activity (A549 [11]) [%]
COC(=O)[C@@]1(C)CC[C@]2(C)CC[C@]3(C)C(=CC(=O)[C@@H]4[C@@]5(C)CC/C(=N\O)C(C)(C)[C@@H]5CC[C@]43C)[C@@H]2C1,17.4,6.18,10.46,17.18,18.93,32.43,13,15.95,Active,13.56,18.34,,,,,,,,,
CC1(C)[C@@H](O)CC[C@]2(C)[C@H]3C(=O)C=C4[C@@H]5C[C@@](C)(C(=O)O)CC[C@]5(C)CC[C@@]4(C)[C@]3(C)CC[C@@H]12 [ENOXOLONE],,,,,,,,,,,,73.73,,,,,,,,
CC1(C)C(=O)CC[C@]2(C)[C@H]3C(=O)C=C4[C@@H]5C[C@@](C)(C(=O)O)CC[C@]5(C)CC[C@@]4(C)[C@]3(C)CC[C@@H]12,> 30,,> 30,,> 30,,> 30,> 30,,> 30,> 30,,> 30,> 30,> 30,> 30,,,,
CC1(C)[C@@H](OC(=O)CNCCCN)CC[C@]2(C)[C@H]3C(=O)C=C4[C@@H]5C[C@@](C)(C(=O)OCc6ccccc6)CC[C@]5(C)CC[C@@]4(C)[C@]3(C)CC[C@@H]12,4.74,,4.96,2.07,5.14,,,,,1.96,2.99,,,,,,80.57,Active,,
COC(=O)[C@@]1(C)CC[C@]2(C)CC[C@]3(C)C(=CC(=O)[C@@H]4[C@@]5(C)CC[C@H](N)C(C)(C)[C@@H]5CC[C@]43C)[C@@H]2C1,2.51,3.32,2.56,2.45,2.52,,2.62,2.47,,2.36,2.74,,,,,,,,Active,74.21
CC1(C)[C@H](O)CC[C@]2(C)[C@H]3C(=O)C=C4[C@@H]5C[C@@](C)(C(=O)O)CC[C@]5(C)CC[C@@]4(C)[C@]3(C)CC[C@@H]12,> 30,,> 30,,> 30,,> 30,> 30,,> 30,> 30,,> 30,> 30,> 30,> 30,,,,
COC(=O)[C@@]1(C)CC[C@]2(C)CC[C@]3(C)C(=CC(=O)[C@@H]4[C@@]5(C)CC[C@@H](N)C(C)(C)[C@@H]5CC[C@]43C)[C@@H]2C1,3.33,3.42,3.21,2.33,2.74,,2.84,2.55,,2.44,3.3,,,,,,,,Active,64.88
COC(=O)[C@@]1(C)CC[C@]2(C)CC[C@]3(C)C(=CC(=O)[C@@H]4[C@@]5(C)CC[C@H](NC(=O)[C@H](C)N)C(C)(C)[C@@H]5CC[C@]43C)[C@@H]2C1,5.38,5.39,6.44,4.46,5.55,,5.25,5.08,,4.46,5.82,,,,,,56.77,Active,,
